Active and inactive are the calls of the source. The calls are words filed in the database; no cut-off is given here.
Legend:
[1] = Antiproliferative activity against human HFF cells assessed as cell proliferation at 200 uM incubated for 3 to 4 days in presence of 1 uM pantothenate by SYBR assay
Plasmodium falciparum [2] = assay: Antiplasmodial activity against ring stage Plasmodium falciparum 3D7 infected in human erythrocytes assessed as inhibition of parasite growth incubated for 96 hrs in presence of 1 uM pantothenate by SYBR Green I dye based fluorescence assay; format: functional, organism-based; settings: 3D7, Erythrocyte
Method in brief: (§1)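 P. falciparum 3D7 ring stages at 0.5% parasitemia and 1% hematocrit in Albumax II medium. Where specified, 100 μM sodium pantothenate was added. Incubation 96 h, then freeze-thaw and SYBR Safe lysis-buffer fluorescence. Chloroquine 0.25-25 μM served as zero-proliferation control. Experiments in triplicate; 100 μM pantothenate data from two experiments.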

[3] = Antiproliferative activity against human HFF cells assessed as cell proliferation at 100 uM incubated for 3 to 4 days in presence of 1 uM pantothenate by SYBR assay
[4] = Selectivity index, ratio of IC50 for human HFF cells to IC50 for Plasmodium falciparum in presence of 1 uM pantothenate; format: toxicity; settings: HFF cells versus Plasmodium falciparum, read-out: Ratio IC50
Method in brief: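 HFF cells grown 3-4 days in RPMI 1640 with 10% bovine calf serum and antibiotics, with compound up to 200 μM; SYBR Safe-based read-out. Selectivity index = HFF IC50 divided by P. falciparum IC50 at 1 μM pantothenate. Where HFF inhibition stayed below 50%, 200 μM (or 100 μM) was used as the HFF value to set limits.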

Plasmodium falciparum [5] = assay: Antiplasmodial activity against ring stage Plasmodium falciparum 3D7 infected in human erythrocytes assessed as inhibition of parasite growth incubated for 96 hrs in presence of 100 uM pantothenate by SYBR Green I dye based fluorescence assay; format: functional, organism-based; settings: 3D7, Erythrocyte
Method in brief: as §1

[6] = Drug degradation in mouse liver microsomes in presence of NADPH after 60 mins; format: ADME, Microsome; settings: 1 h
Method in brief: (§2)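 Degradation in mouse or human liver microsomes was followed over 60 min, with and without an NADPH-regenerating system.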

[7] = Metabolic stability in human liver microsomes assessed as intrinsic clearance at 1 uM in presence of absence of NADPH regenerating system measured per mg protein by LC-MS analysis; format: ADME, Microsome; settings: read-out: CLH
Method in brief: (§3)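 Stability in mouse or human liver microsomes was measured with and without an NADPH-regenerating system, giving in vitro t1/2 and intrinsic clearance in μL/min/mg protein.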

Plasmodium falciparum [8] = assay: Antiplasmodial activity against ring stage Plasmodium falciparum 3D7 infected in human erythrocytes assessed as inhibition of parasite growth at 100 uM pretreated with compound followed by parasite infection by SYBR Green I dye based fluorescence assay; format: functional, organism-based; settings: Erythrocyte
Plasmodium falciparum [9] = assay: Antiplasmodial activity against ring stage Plasmodium falciparum 3D7 infected in human erythrocytes assessed as inhibition of parasite growth incubated for 48 hrs by SYBR Green I dye based fluorescence assay; format: functional, organism-based; settings: Erythrocyte
Method in brief: (§4)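 Triple-sorbitol-synchronized 3D7 ring-stage cultures at 0.5% parasitemia and 1% hematocrit were exposed to compound at ten concentrations at 37 °C in 96% N₂, 3% CO₂, 1% O₂. After 5, 10, 24 or 48 h, cells were washed three times and resuspended without compound. Total culture time 96 h, then SYBR Safe fluorescence. Three experiments in triplicate.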

[10] = Metabolic stability in human liver microsomes assessed as half life at 1 uM in presence or absence of NADPH regenerating system by LC-MS analysis; format: ADME, Microsome
Method in brief: as §3

[11] = Metabolic stability in mouse liver microsomes assessed as intrinsic clearance at 1 uM in presence or absence of NADPH regenerating system measured per mg protein by LC-MS analysis; format: ADME, Microsome; settings: read-out: CLH
Method in brief: as §3

[12] = Drug concentration in BALB/c mouse plasma at 100 mg/kg/day, ip measured after 3 hrs; format: ADME, organism-based; settings: whole blood, in the assay text read “whole blood” for “plasma”
Method in brief: (§5)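 Dosing was 100 mg/kg ip in P. berghei-infected female BALB/c mice, repeated at 24 h. 10 μL tail whole blood was sampled by microsampling device at 3 h, at ~24 h (before the second dose) and at 48 h. Samples were extracted with 80% acetonitrile using diazepam as internal standard and quantified by LC-MS MRM against a spiked-blood standard curve of 5 ng/mL-20 μg/mL. LLQ was 16 or 17 nM. Mean of five mice.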

[13] = Drug concentration in BALB/c mouse plasma at 100 mg/kg/day, ip measured after 1 day; format: ADME, organism-based; settings: whole blood, in the assay text read “whole blood” for “plasma”
Method in brief: as §5

Plasmodium knowlesi = assay: Antiplasmodial activity against Plasmodium knowlesi infected in human erythrocytes assessed as inhibition of parasite growth incubated for 72 hrs in presence of 1 uM pantothenate by SYBR Green I dye based fluorescence assay; format: functional, organism-based; settings: Erythrocyte
[14] = Metabolic stability in mouse liver microsomes assessed as half life at 1 uM in presence or absence of NADPH regenerating system by LC-MS analysis; format: ADME, Microsome
Method in brief: as §3

[15] = Drug concentration in BALB/c mouse plasma at 100 mg/kg/day, ip measured after 2 days; format: ADME, organism-based; settings: whole blood, in the assay text read “whole blood” for “plasma”
Method in brief: as §5

Plasmodium falciparum [16] = assay: Antiplasmodial activity against ring stage Plasmodium falciparum 3D7 infected in human erythrocytes assessed as inhibition of parasite growth incubated for 24 hrs by SYBR Green I dye based fluorescence assay; format: functional, organism-based; settings: Erythrocyte
Method in brief: as §4

Plasmodium falciparum [17] = assay: Antiplasmodial activity against ring stage Plasmodium falciparum 3D7 infected in human erythrocytes assessed as inhibition of parasite growth incubated for 10 hrs by SYBR Green I dye based fluorescence assay; format: functional, organism-based; settings: Erythrocyte
Method in brief: as §4

[18] = Drug degradation in mouse liver microsomes in absence of NADPH after 60 mins; format: ADME, Microsome; settings: read-out: Drug degradation
Method in brief: as §2

[19] = Apparent permeability of the compound across apical to basolateral side in human Caco-2 cells at 20 uM
Plasmodium berghei = assay: Antiplasmodial activity against Plasmodium berghei ANKA infected in BALB/c mouse model of malaria assessed as reduction in parasitemia at 100 mg/kg/day, ip for 2 days by Giemsa staining based flow cytometry analysis; format: functional, organism-based; settings: time 2.0 day
Method in brief: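 Female BALB/c mice, 8-12 weeks, infected ip with 1 × 10⁵ P. berghei ANKA-infected erythrocytes. Once parasitemia reached 0.4-1.5% (5 mice per group), 100 mg/kg was given ip in 150 mM NaCl containing 20.9% v/v DMSO; second dose at 24 h. Daily tail-bleed parasitemia was read by Giemsa-stained thin smear or by flow cytometry (JC-1, Hoechst 33342, anti-CD45/CD71/TER119).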

Structure (SMILES)	proliferation at 200 µM [1] [%]	IC50 (Plasmodium falciparum [2]) [µM]	proliferation at 100 µM [3] [%]	selectivity ratio at 1 µM [4]	other results
CCCCc1cc(CNC(=O)[C@H](O)C(C)(C)CO)no1	74	0.072	95	> 2700	
CCCCCc1cc(CNC(=O)[C@H](O)C(C)(C)CO)on1	88	0.63	100	> 310	IC50 (Plasmodium falciparum [5]): > 12 µM
CCCCCc1nnc(CNC(=O)[C@H](O)C(C)(C)CO)o1	91	71	108	> 2.8	
CC(C)(CO)[C@@H](O)C(=O)NCc1cc(CCc2ccccc2)on1	95	5.9	94	> 33	
CCCCCc1cc(CNC(=O)[C@H](O)C(C)(C)CO)n[nH]1	89	7.4	88	> 27	
CCCCCc1noc(CNC(=O)[C@H](O)C(C)(C)CO)n1	90	5.3	91	> 37	
CCCCCCc1cc(CNC(=O)[C@H](O)C(C)(C)CO)on1	87	2.2	97	> 90	
CCCCCc1cnc(CNC(=O)[C@H](O)C(C)(C)CO)o1	82	23	98	> 8.6	
CCCCCc1nc(CNC(=O)[C@H](O)C(C)(C)CO)no1	100	1.8	111	> 110	IC50 (Plasmodium falciparum [5]): > 12 µM
CCCCCc1cc(CNC(=O)[C@H](O)C(C)(C)CO)no1	71	0.16	104	> 1200	Stabilty [6]: Unstable; microsomal CLint at 1 µM [7]: 11 µL/min/mg; Activity (Plasmodium falciparum [8]): inactive; Activity (Plasmodium falciparum [9]): Active; half-life at 1 µM [10]: 2.53 h; microsomal CLint at 1 µM [11]: 53 µL/min/mg; concentration at 3 h [12]: 0.072 µM; concentration at 24 h [13]: < 0.017 µM; IC50 (Plasmodium knowlesi): 0.0061 µM; IC50 (Plasmodium falciparum [5]): > 1 µM; half-life at 1 µM [14]: 0.55 h; concentration at 48 h [15]: < 0.017 µM; Activity (Plasmodium falciparum [16]): Active; Activity (Plasmodium falciparum [17]): inactive; metabolised at 1 h [18]: 20%; Papp A→B at 20 µM [19]: 550 nm/s; Activity (Plasmodium berghei): inactive
CCCCCn1ncc(CNC(=O)[C@H](O)C(C)(C)CO)n1	103	28	97	> 7.1	
CC(C)(CO)[C@@H](O)C(=O)NCc1cc(CCc2ccccc2)no1	113	11	102	> 18	
CCCCCc1ccc(CNC(=O)[C@H](O)C(C)(C)CO)s1	16	2.8	58	35	
CC(C)NCC(O)COc1cccc2ccccc12 (configuration not stated) [PROPRANOLOL]					Papp A→B at 20 µM [19]: 490 nm/s
